Data published in ChEMBL document CHEMBL5303300, “EUbOPEN Chemogenomics Library - Multiplex” (2023).
“And” between values parts separate entries of the source, which are not always exact repeats. Equal entries are not always repeated.

Test system: HEK-293T
Test: Multiplex assay against HEK293T
Assay type: toxicity, cell-based
Conditions: human, number of replicates 2
How it was run: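 Compound was added to live cells that had been stained at seeding with Hoechst33342, BioTracker Green Microtubule Cytoskeleton Dye, MitoTracker Red and Annexin V Alexa Fluor 680, and imaging followed on a CQ1 microscope at 37°C and 5% CO2. CellPathfinder machine-learning gating divided cells into Hoechst high-intensity objects or normal cells, normal cells into healthy, pyknosed or fragmented nuclei, and pyknosed cells into mitotic or apoptotic. Tubulin, mitochondrial-mass and membrane-permeability phenotypes are per cents of healthy-nucleus cells.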

[1] = 12 h, 1 µM, compound concentration 1 uM
[2] = 12 h, 10 µM, compound concentration 10 uM
[3] = 24 h, 1 µM, compound concentration 1 uM
[4] = 24 h, 10 µM, compound concentration 10 uM
[5] = 48 h, 1 µM, compound concentration 1 uM
[6] = 48 h, 10 µM, compound concentration 10 uM

## COc1cc(Br)c(S(=O)(=O)Nc2ccc(C(F)(F)F)c(O[C@@H]3CCN(C)C3)c2)cc1OC
[1]
  Population Apoptotic (%): 35% and 41%
  Population Fragmented Nuclei (%): 4% and 3%
  Population Healthy Nuclei (%): 83% and 84%
  Population Hoechst High Intensity Objects (%): 8% and 6%
  Population Membrane Permeable-Phenotype (%): 3% and 4%
  Population Mitochondria Different-Phenotype (%): 14% and 12%
  Population Mitotic Cells (%): 64% and 58%
  Population Normal (%): 91% and 93%
  Population Pyknosed Nuclei (%): 11% and 12%
  Population Tubulin-Different-Phenotype (%): 48% and 41%
  Total Cell Count: 739 and 648
[2]
  Population Apoptotic (%): 60% and 67%
  Population Fragmented Nuclei (%): 5% and 3%
  Population Healthy Nuclei (%): 78%
  Population Hoechst High Intensity Objects (%): 11% and 8%
  Population Membrane Permeable-Phenotype (%): 3% and 5%
  Population Mitochondria Different-Phenotype (%): 31% and 22%
  Population Mitotic Cells (%): 39% and 32%
  Population Normal (%): 88% and 91%
  Population Pyknosed Nuclei (%): 16% and 17%
  Population Tubulin-Different-Phenotype (%): 76% and 59%
  Total Cell Count: 481 and 500
[3]
  Population Apoptotic (%): 38% and 42%
  Population Fragmented Nuclei (%): 4% and 5%
  Population Healthy Nuclei (%): 86%
  Population Hoechst High Intensity Objects (%): 7% and 8%
  Population Membrane Permeable-Phenotype (%): 2% and 3%
  Population Mitochondria Different-Phenotype (%): 2% and 3%
  Population Mitotic Cells (%): 61% and 57%
  Population Normal (%): 92% and 91%
  Population Pyknosed Nuclei (%): 8%
  Population Tubulin-Different-Phenotype (%): 26% and 23%
  Total Cell Count: 1282 and 991
[4]
  Population Apoptotic (%): 59% and 43%
  Population Fragmented Nuclei (%): 9% and 6%
  Population Healthy Nuclei (%): 78% and 83%
  Population Hoechst High Intensity Objects (%): 9% and 8%
  Population Membrane Permeable-Phenotype (%): 1% and 4%
  Population Mitochondria Different-Phenotype (%): 10% and 6%
  Population Mitotic Cells (%): 40% and 56%
  Population Normal (%): 90% and 91%
  Population Pyknosed Nuclei (%): 12% and 9%
  Population Tubulin-Different-Phenotype (%): 51% and 30%
  Total Cell Count: 764 and 718
[5]
  Population Apoptotic (%): 14% and 8%
  Population Fragmented Nuclei (%): 15% and 9%
  Population Healthy Nuclei (%): 82% and 87%
  Population Hoechst High Intensity Objects (%): 9%
  Population Membrane Permeable-Phenotype (%): 4% and 3%
  Population Mitochondria Different-Phenotype (%): 0%
  Population Mitotic Cells (%): 85% and 91%
  Population Normal (%): 90%
  Population Pyknosed Nuclei (%): 2%
  Population Tubulin-Different-Phenotype (%): 13% and 11%
  Total Cell Count: 3360 and 2392
[6]
  Population Apoptotic (%): 25% and 20%
  Population Fragmented Nuclei (%): 13%
  Population Healthy Nuclei (%): 82% and 84%
  Population Hoechst High Intensity Objects (%): 9%
  Population Membrane Permeable-Phenotype (%): 5% and 6%
  Population Mitochondria Different-Phenotype (%): 0%
  Population Mitotic Cells (%): 75% and 80%
  Population Normal (%): 90%
  Population Pyknosed Nuclei (%): 4% and 2%
  Population Tubulin-Different-Phenotype (%): 24% and 13%
  Total Cell Count: 1611 and 1583

## O=C(NCc1ccc(F)cc1)N1CCN2C(=O)OC(c3ccccc3)(c3ccccc3)C2C1 (stereo unspecified)
[1]
  Population Apoptotic (%): 56% and 58%
  Population Fragmented Nuclei (%): 5% and 3%
  Population Healthy Nuclei (%): 82% and 77%
  Population Hoechst High Intensity Objects (%): 8% and 6%
  Population Membrane Permeable-Phenotype (%): 6% and 1%
  Population Mitochondria Different-Phenotype (%): 18% and 19%
  Population Mitotic Cells (%): 43% and 41%
  Population Normal (%): 91% and 93%
  Population Pyknosed Nuclei (%): 11% and 19%
  Population Tubulin-Different-Phenotype (%): 76% and 63%
  Total Cell Count: 761 and 454
[2]
  Population Apoptotic (%): 72% and 41%
  Population Fragmented Nuclei (%): 2%
  Population Healthy Nuclei (%): 75% and 85%
  Population Hoechst High Intensity Objects (%): 7% and 4%
  Population Membrane Permeable-Phenotype (%): 5% and 3%
  Population Mitochondria Different-Phenotype (%): 34% and 53%
  Population Mitotic Cells (%): 27% and 58%
  Population Normal (%): 92% and 95%
  Population Pyknosed Nuclei (%): 21% and 12%
  Population Tubulin-Different-Phenotype (%): 93% and 97%
  Total Cell Count: 433 and 482
[3]
  Population Apoptotic (%): 36% and 63%
  Population Fragmented Nuclei (%): 8% and 5%
  Population Healthy Nuclei (%): 83%
  Population Hoechst High Intensity Objects (%): 7% and 9%
  Population Membrane Permeable-Phenotype (%): 5% and 2%
  Population Mitochondria Different-Phenotype (%): 4% and 8%
  Population Mitotic Cells (%): 63% and 36%
  Population Normal (%): 92% and 90%
  Population Pyknosed Nuclei (%): 7% and 11%
  Population Tubulin-Different-Phenotype (%): 51% and 38%
  Total Cell Count: 1157 and 707
[4]
  Population Apoptotic (%): 70% and 54%
  Population Fragmented Nuclei (%): 2% and 4%
  Population Healthy Nuclei (%): 83% and 85%
  Population Hoechst High Intensity Objects (%): 9% and 5%
  Population Membrane Permeable-Phenotype (%): 6% and 3%
  Population Mitochondria Different-Phenotype (%): 31% and 55%
  Population Mitotic Cells (%): 29% and 45%
  Population Normal (%): 90% and 94%
  Population Pyknosed Nuclei (%): 14% and 10%
  Population Tubulin-Different-Phenotype (%): 90% and 94%
  Total Cell Count: 529 and 537
[5]
  Population Fragmented Nuclei (%): 16% and 10%
  Population Healthy Nuclei (%): 80% and 86%
  Population Hoechst High Intensity Objects (%): 9%
  Population Membrane Permeable-Phenotype (%): 8% and 3%
  Population Mitochondria Different-Phenotype (%): 0% and 1%
  Population Mitotic Cells (%): 91% and 68%
  Population Normal (%): 90%
  Population Pyknosed Nuclei (%): 2% and 3%
  Population Tubulin-Different-Phenotype (%): 30% and 21%
  Total Cell Count: 2926 and 1423
[6]
  Population Apoptotic (%): 45% and 43%
  Population Fragmented Nuclei (%): 5% and 8%
  Population Healthy Nuclei (%): 87% and 85%
  Population Hoechst High Intensity Objects (%): 6%
  Population Membrane Permeable-Phenotype (%): 6% and 10%
  Population Mitochondria Different-Phenotype (%): 39% and 15%
  Population Mitotic Cells (%): 55% and 56%
  Population Normal (%): 93%
  Population Pyknosed Nuclei (%): 6% and 5%
  Population Tubulin-Different-Phenotype (%): 93% and 82%
  Total Cell Count: 655 and 824

## CS(=O)(=O)c1ccc(C(=O)Nc2cccc(COc3ccc(Br)cc3CN3CC[C@@H](O)C3)c2)c(Cl)c1.O=CO
[1]
  Population Apoptotic (%): 57% and 47%
  Population Healthy Nuclei (%): 78% and 79%
  Population Mitotic Cells (%): 42% and 52%
  Total Cell Count: 501 and 560
[2]
  Population Apoptotic (%): 44% and 57%
  Population Healthy Nuclei (%): 87% and 85%
  Population Mitotic Cells (%): 55% and 42%
  Total Cell Count: 619 and 489
[3]
  Population Apoptotic (%): 54% and 48%
  Population Healthy Nuclei (%): 84% and 83%
  Population Mitotic Cells (%): 45% and 51%
  Total Cell Count: 735 and 812
[4]
  Population Apoptotic (%): 50% and 66%
  Population Healthy Nuclei (%): 85% and 84%
  Population Mitotic Cells (%): 50% and 33%
  Total Cell Count: 658 and 521
[5]
  Population Apoptotic (%): 30% and 25%
  Population Healthy Nuclei (%): 85%
  Population Mitotic Cells (%): 69% and 75%
  Total Cell Count: 1702 and 1674
[6]
  Population Apoptotic (%): 40% and 59%
  Population Healthy Nuclei (%): 85%
  Population Mitotic Cells (%): 60% and 40%
  Total Cell Count: 998 and 697

## C[C@@H](Oc1cc(-n2cnc3ccc(OC4CCN(C)CC4)cc32)sc1C(N)=O)c1ccccc1Cl [GSK-579289A]
[1]
  Population Apoptotic (%): 49% and 50%
  Population Fragmented Nuclei (%): 4% and 2%
  Population Healthy Nuclei (%): 79% and 81%
  Population Hoechst High Intensity Objects (%): 7% and 8%
  Population Membrane Permeable-Phenotype (%): 8% and 3%
  Population Mitochondria Different-Phenotype (%): 27% and 24%
  Population Mitotic Cells (%): 50%
  Population Normal (%): 93% and 91%
  Population Pyknosed Nuclei (%): 16%
  Population Tubulin-Different-Phenotype (%): 88% and 90%
  Total Cell Count: 686 and 707
[2]
  Population Apoptotic (%): 72% and 75%
  Population Fragmented Nuclei (%): 2% and 1%
  Population Healthy Nuclei (%): 79% and 84%
  Population Hoechst High Intensity Objects (%): 19% and 10%
  Population Membrane Permeable-Phenotype (%): 7% and 3%
  Population Mitochondria Different-Phenotype (%): 69% and 73%
  Population Mitotic Cells (%): 27% and 25%
  Population Normal (%): 80% and 89%
  Population Pyknosed Nuclei (%): 17% and 13%
  Population Tubulin-Different-Phenotype (%): 82% and 85%
  Total Cell Count: 381 and 356
[3]
  Population Apoptotic (%): 41% and 65%
  Population Fragmented Nuclei (%): 1% and 3%
  Population Healthy Nuclei (%): 75%
  Population Hoechst High Intensity Objects (%): 8% and 7%
  Population Membrane Permeable-Phenotype (%): 2% and 0%
  Population Mitochondria Different-Phenotype (%): 55% and 62%
  Population Mitotic Cells (%): 58% and 34%
  Population Normal (%): 91% and 92%
  Population Pyknosed Nuclei (%): 22% and 21%
  Population Tubulin-Different-Phenotype (%): 93% and 95%
  Total Cell Count: 585 and 584
[4]
  Population Apoptotic (%): 78% and 69%
  Population Fragmented Nuclei (%): 7% and 6%
  Population Healthy Nuclei (%): 75% and 79%
  Population Hoechst High Intensity Objects (%): 23% and 16%
  Population Membrane Permeable-Phenotype (%): 1%
  Population Mitochondria Different-Phenotype (%): 88% and 75%
  Population Mitotic Cells (%): 21% and 30%
  Population Normal (%): 76% and 84%
  Population Pyknosed Nuclei (%): 16% and 14%
  Population Tubulin-Different-Phenotype (%): 66% and 80%
  Total Cell Count: 362 and 350
[5]
  Population Apoptotic (%): 68% and 63%
  Population Fragmented Nuclei (%): 3% and 4%
  Population Healthy Nuclei (%): 85% and 83%
  Population Hoechst High Intensity Objects (%): 6% and 13%
  Population Membrane Permeable-Phenotype (%): 1% and 0%
  Population Mitochondria Different-Phenotype (%): 67%
  Population Mitotic Cells (%): 31% and 36%
  Population Normal (%): 93% and 86%
  Population Pyknosed Nuclei (%): 10% and 11%
  Population Tubulin-Different-Phenotype (%): 89% and 90%
  Total Cell Count: 471 and 559
[6]
  Population Apoptotic (%): 67% and 73%
  Population Fragmented Nuclei (%): 12% and 11%
  Population Healthy Nuclei (%): 61% and 68%
  Population Hoechst High Intensity Objects (%): 20% and 22%
  Population Membrane Permeable-Phenotype (%): 4% and 3%
  Population Mitochondria Different-Phenotype (%): 78% and 68%
  Population Mitotic Cells (%): 32% and 26%
  Population Normal (%): 79% and 77%
  Population Pyknosed Nuclei (%): 26% and 19%
  Population Tubulin-Different-Phenotype (%): 55% and 65%
  Total Cell Count: 453 and 440
